KCNK3 block: human KCNK3 channel inhibitors, primary screen, CHO cells, FluxOR thallium flux, B-score. Potassium channel subfamily K member 3 (Homo sapiens), O14649. actives 0.84% (n = 340,000). FluxOR fluorescence; stronger effect = lower value. B-score at 10 µM;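 active = B-score under library mean minus 4 SD, starting fluorescence ratio at most library mean plus 5 SD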;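 note: more negative B-score means stronger inhibition of thallium flux through KCNK3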
KCNQ1 act: potentiators or activators of KCNQ1 channel, primary screen, cell-based, thallium flux, high-throughput; Potassium voltage-gated channel subfamily KQT member 1 (Homo sapiens), P51787; CHO-K1 KCNQ1, thallium flux FluxOR fluorescence; stronger effect = higher value; B-score at 10 µM; actives 0.35% (n = 310,000); AID 2648, 2010;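 active = fluorescence ratio B-score, a plate-corrected score, at least three library SD, with initial intensity B-score within 5 SD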
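assay system = KCNQ1-transfected CHO-K1 cells | medium = assay buffer with matched DMSO | probe or stimulus = depolarizing K+/Tl+ stimulus, K2SO4 and Tl2SO4 each 12.5 mM in 5x stock | dosing = single dose | incubation = dye 90 min, compound 20 min, room temperature | detection = kinetic FluxOR fluorescence, 10 s baseline plus 110 s post-stimulus | evaluation = ratio B score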
hERG rescue: hERG rescue from dofetilide block, primary screen, cell-based, CHO-hERG, FluxOR thallium flux, dofetilide IC70; actives 0.51% (n = 310,000); activation (rescue from dofetilide block), less the hit threshold, % at 10 µM; dofetilide IC70 present; Voltage-gated inwardly rectifying potassium channel KCNH2 (Homo sapiens), Q12809;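 active = activation above the mean of controls blocked by dofetilide plus 5 SD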;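 note: thallium influx through hERG after potassium depolarization seen as dye fluorescence rise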
KCNQ1 block: inhibitors of human KCNQ1 channel, primary screen, cell-based, thallium flux, high-throughput. CHO-K1 KCNQ1, FluxOR thallium flux fluorescence; stronger effect = higher value. B-score at 10 µM. actives 1.3% (n = 310,000);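 active = compounds whose thallium flux B-score, printed positive for inhibition, exceeds three library SD while starting fluorescence stays within three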;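 note: channel opened by potassium depolarization with thallium stimulus after 20 min compound exposure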
KCNK9 block: KCNK9 potassium channel inhibitors, primary screen, HEK293 cells, thallium flux; Potassium channel subfamily K member 9 (Homo sapiens), Q9NPC2; FluxOR thallium flux fluorescence; stronger effect = lower value; B-score at 10 µM; actives 1.2% (n = 310,000);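 active = ratio B-score over 3 SD below the library mean, with starting fluorescence within 5 SD of its mean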;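 note: negative B-score means less thallium flux so channel inhibition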
Target sequence (Q9NPC2 whole entry, looked up): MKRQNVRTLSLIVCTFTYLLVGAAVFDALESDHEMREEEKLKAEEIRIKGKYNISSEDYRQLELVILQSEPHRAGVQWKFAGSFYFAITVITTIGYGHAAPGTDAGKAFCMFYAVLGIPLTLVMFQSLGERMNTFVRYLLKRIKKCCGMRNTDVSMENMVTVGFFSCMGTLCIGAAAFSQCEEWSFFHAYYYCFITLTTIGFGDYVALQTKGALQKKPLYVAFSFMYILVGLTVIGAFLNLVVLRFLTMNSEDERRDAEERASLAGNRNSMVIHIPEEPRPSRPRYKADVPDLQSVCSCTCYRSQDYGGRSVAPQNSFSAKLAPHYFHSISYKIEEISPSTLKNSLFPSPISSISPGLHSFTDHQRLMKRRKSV
Kir21 block: inhibitors of mouse Kir2.1 inward-rectifier potassium channel. Inward rectifier potassium channel 2 (Mus musculus), P35561. HEK293-Kir2.1, FluxOR thallium flux fluorescence; stronger effect = lower value. B-score at 10 µM. actives 0.85% (n = 310,000). AID 1672, 2009;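 active = fluorescence ratio B-score at or below minus 3 SD of library scores, with starting-brightness B-score within 2 SD, cut at about -4.2 in these data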;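 note: channel flux triggered by added potassium and thallium sulfate stimulus; B-score of peak minus minimum fluorescence over baseline after thallium stimulus; more negative B-score means stronger Kir2.1 block with less thallium influx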
A number is an active result; . = inactive; / = not tested or not shown. An excerpt weighted towards active compounds, which were near 3.8% of everything screened.

SMILES	KCNK3 block	KCNQ1 act	hERG rescue	KCNQ1 block	KCNK9 block	Kir21 block
CCCCCCC(=O)NNC(=O)c1c(O)c2ccccc2n(CCC)c1=O	.	.	.	.	.	.
Cc1nn(Cc2ccccc2Cl)c2sc(C(=O)Nc3ccccc3N3CCOCC3)cc12	.	.	.	6	.	.
CCOc1ccc(S(=O)(=O)NNC(=S)Nc2ccc(Br)cc2)cc1	.	.	.	.	.	.
CC(=O)N1c2ccccc2C(C)CC12CCCCC2 (stereo not drawn)	.	.	.	.	.	-4.72
Cc1ccc(-n2ncc(C(=O)Nc3cc(Cl)cc(Cl)c3)c2C2CCNCC2)cc1C	.	17	.	.	.	-7.3
COc1ccc(N(C(C)=O)C2C=CS(=O)(=O)C2)c(OC)c1 (stereo not drawn)	.	.	.	.	.	.
Cc1c(Cl)c([N+](=O)[O-])nn1CCCC(=O)Nc1cc(Oc2ccccc2)cc([N+](=O)[O-])c1	.	.	.	.	.	.
CCCCN(CC)CCNC(=O)Cn1cnc2sc(C)c(S(=O)(=O)N3CCC(C)CC3)c2c1=O	.	.	.	.	.	.
CCOc1ccc(C(=O)Nc2ccc(NC(=O)c3ccccc3)cc2)cc1Br	.	.	.	.	.	.
Cc1c(C(=O)N2CCOCC2)oc2ccccc12	.	/	/	/	/	/
COc1ccccc1CN(C)C(=O)c1sccc1-c1ccccc1	.	.	.	.	.	-5.4
CCn1c(CCNC(=O)c2ccc(C)cc2)nnc1SCc1ccc(Cl)c(Cl)c1	.	.	.	.	.	.
CCCCCCOc1ccc(/C(C)=N/NC2=NCCN2)cc1	.	.	.	13	.	.
Cc1cc(NC(=O)CSc2n[nH]c(=O)[nH]c2=O)ccc1Br	.	.	.	.	.	.
CN(CCNC(=O)c1ccc(CS(=O)(=O)c2ccc(Br)cc2)o1)CCc1ccccc1	.	.	.	.	.	-4.9
O=C(C/C=N\OCc1ccc(Cl)cc1Cl)Nc1ccccc1	.	.	.	.	.	.
Cc1ccc(C)c(N2CCN(C(=O)CCc3nc(-c4ccccc4Cl)no3)CC2)c1	.	/	/	/	/	/
CC(c1ccccc1)N(CCC(c1ccccc1)C1CCOC(C)(C)C1)C(=O)c1ccco1 (stereo not drawn)	.	.	.	9	.	-6
O=C(Nc1cccc([N+](=O)[O-])c1)NC1CCS(=O)(=O)C1 (stereo not drawn)	.	.	.	10	.	.
CN1CCN(c2ncc(CN3C(=O)c4ccccc4C3=O)s2)CC1	.	.	5.9	.	.	.
Cc1oc2cc([N+](=O)[O-])c(O)c([N+](=O)[O-])c2c1C(=O)c1ccc(Cl)cc1	.	.	.	6	.	.
Cc1ccc(NC(=O)CSCC(=O)Nc2ccccc2N2CCCC2)cc1	.	.	.	.	.	-6.7
O=C(CCSc1ccccc1)Nc1nccs1	.	.	.	.	.	.
N#Cc1cc([N+](=O)[O-])c(-n2nnc3ccccc32)c([N+](=O)[O-])c1	.	.	.	8	.	.
COc1cc(OC)cc(C(=O)NNC(=O)C(CCC(N)=O)NS(=O)(=O)c2ccc(Cl)cc2)c1 (stereo not drawn)	.	/	/	/	/	/
SMILES	KCNK3 block	KCNQ1 act	hERG rescue	KCNQ1 block	KCNK9 block	Kir21 block
O=C(Nc1cccc(C(F)(F)F)c1)c1cccnc1	.	.	.	.	.	.
Cc1ccc(S(=O)(=O)N2CCC(=O)N(CCOCc3cccc(Cl)c3)CC2)cc1	.	.	.	.	.	-5.5
O=C(Cc1ccccc1)NCC(=O)OC(c1ccccc1)c1ccccc1	.	.	.	.	.	-5.4
O=C(/C=C/c1ccc(OC(F)F)cc1)OCC(=O)N1CCc2ccccc21	.	.	.	.	.	.
CCOc1ccc(NC(=S)N(CCc2c(C)[nH]c3ccccc23)Cc2cccnc2)cc1	.	.	.	.	.	.
NC(=O)c1nsc(C(=O)N(c2ccccc2F)C(C(=O)NCc2ccc(F)cc2)c2ccc(O)cc2)c1N (stereo not drawn)	.	.	.	.	.	.
Cc1ccc(NC(=O)CSCC(=O)Nc2cc(Cl)ccc2N2CCOCC2)cc1	.	.	.	6	.	.
CC1CCN(C(=S)Nc2ccc(SC(F)F)cc2)CC1	.	.	.	.	.	.
Cc1ccc(NC(=S)N/N=C/c2c(Cl)cccc2Cl)c(C)c1	.	.	7.7	.	.	.
CSc1nc2ccccc2cc1/C=C(\C#N)c1cccc(C)c1	.	.	.	.	.	.
COc1ccc(CCNc2nc(N3CCOCC3)nc(N3CCOCC3)n2)cc1OC	.	.	.	.	.	.
Cc1cc(C)c(C#N)c(SCC2COc3ccccc3O2)n1 (stereo not drawn)	.	.	.	.	.	.
Cc1ccc2c(c1)c1c3n2CCN(C(=O)CCl)C3CCC1 (stereo not drawn)	.	.	.	.	.	-8.8
O=C(CSc1ccccc1)N(c1ccc(Br)cc1)c1nccs1	.	.	.	.	.	-5.2
C=CCCCN(Cc1ccccc1)S(=O)(=O)c1ccccc1Br	.	.	.	.	-7.7	.
C=CCOc1ccc(CN(C)CC(O)COc2cccc3ccccc23)cc1 (stereo not drawn)	.	.	.	.	.	-4.6
O=C(Nc1ccc(OC(F)(F)F)cc1)Nc1cccc([N+](=O)[O-])c1	.	.	.	7	.	.
O=C(NN1C(=O)C2C(c3ccccc3)C=CC(c3ccccc3)C2C1=O)c1ccccc1 (stereo not drawn)	.	.	8.6	.	-7.77	.
CN1c2ccccc2C(=O)C(=C2SCCCS2)S1(=O)=O	.	.	.	.	.	.
Cc1[nH]c2ccccc2c1C(=O)CSc1nc2ccccc2c(=O)n1-c1ccccc1F	/	.	.	.	.	.
S=c1nc[nH]c2c1ncn2-c1ccccc1	.	/	/	/	/	/
Cc1ccc(OCC(=O)N/N=C/c2cc([N+](=O)[O-])ccc2N2CCCCC2)cc1	.	.	.	.	-7.4	.
COCCCNC(=S)NNC(=S)Nc1cccc(Cl)c1	.	.	.	6	.	.
CCOC(=O)c1[nH]c(C=O)c(C(=O)OCC)c1C	.	13	4.9	.	.	.
CCOC(=O)C1=C(C)N=c2s/c(=C\c3ccncc3)c(=O)n2C1c1ccc2c(c1)OCO2 (stereo not drawn)	.	.	.	8	.	.
CCCCn1c(NC(=O)c2ccccc2)c(C#N)c2nc3ccccc3nc21	.	/	/	/	/	/

High-throughput results from PubChem.
